# Source: PubChem
# RGS4 pot: RGS4 potentiation or activation. HEK293 M3R/inducible RGS4, carbachol calcium flux Fluo4; active compounds read low. B-score at 10 µM. 0.92% of 310,000 active;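 active means B-score of the integrated calcium signal more than 4 SD below the library mean, with starting fluorescence not abnormally high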;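 further: negative B-score means reduced calcium response which marks RGS4 activation or potentiation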
#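 Test system: HEK293 cells with stable M3R and inducible RGS4; also added: carbachol at ECmax as muscarinic agonist stimulus; schedule: dye loading 30 min 37 °C, buffer rest 30 min RT; technique: kinetic calcium fluorescence imaging with Fluo4-AM dye, 2 µM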
# MrgX1 agonist: human MrgX1 receptor agonism, primary screen; 0.44% of 310,000 active; B-score at 10 µM; Q96LB2; MrgX1-HEK293 cells, Fluo-4 calcium fluorescence, agonist mode; active compounds read high;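 active means calcium response B-score plate-corrected fluorescence ratio at least 3 library SD, with starting fluorescence B-score inside 5 SD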
# Target sequence (Q96LB2 whole entry, looked up): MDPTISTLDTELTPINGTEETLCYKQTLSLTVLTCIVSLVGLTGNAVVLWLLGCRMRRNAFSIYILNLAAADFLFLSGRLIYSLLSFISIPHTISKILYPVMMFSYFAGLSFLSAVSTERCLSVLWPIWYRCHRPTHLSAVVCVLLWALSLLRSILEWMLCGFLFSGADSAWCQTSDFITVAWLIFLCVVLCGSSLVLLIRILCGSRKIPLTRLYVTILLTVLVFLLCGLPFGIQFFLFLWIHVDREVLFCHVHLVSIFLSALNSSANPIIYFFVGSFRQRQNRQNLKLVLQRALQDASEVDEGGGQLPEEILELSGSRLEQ
#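 Test system: Stable human MrgX1 HEK293 cell line | Schedule: Overnight plating before 1 h dye loading | Read-out basis: Baseline-normalised fluorescence change ratio, B-scored | Detection: Kinetic calcium dye fluorescence, Fluo-4 NW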
# MrgX1 antag: human MrgX1 receptor antagonism, primary screen; Q96LB2; MRGX1-HEK293 calcium flux, Fluo-4, BAM8-22 antagonism; active compounds read low; B-score at 10 µM; 1.3% of 310,000 active;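 active means calcium-response B-score plate-corrected more than 3 library SD below zero, starting fluorescence within 5 deviations, no agonist response on first addition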;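 further: peak minus trough fluorescence over baseline after final BAM8-22 challenge near maximal dose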
# MrgX1 PAM: human MrgX1 positive allosteric modulation, primary screen | 0.63% of 310,000 active | MrgX1-HEK293, Fluo-4 calcium flux, FDSS; active compounds read high | Q96LB2 | AID 588675 | B-score at 10 µM;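 active means plate-corrected calcium response at least 3 library SD above typical, normal starting fluorescence, not activating the receptor alone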;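 further: compound read alongside a low EC10 to EC30 dose of BAM8-22 agonist; peak minus trough fluorescence over baseline measured at the second addition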
# RGS4 block: human RGS4 inhibition; HEK293 M3R/RGS4 inducible, Fluo-4 calcium flux; active compounds read high; triggered by carbachol at its EC20; 0.45% of 310,000 active; B-score at 10 µM;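 active means B-score, a plate-corrected calcium signal, over three deviations above library mean, with baseline fluorescence within five deviations of library mean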;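 further: RGS4 expression induced by doxycycline in cells with stable M3 receptor; B-score is computed from the integrated fluorescence ratio over baseline after carbachol; higher B-score means a larger calcium signal and so more RGS4 inhibition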
# Numbers without * were called inactive; i = inactive; . = no result shown. Compounds with a hit are over-represented: about 3.5% of the library has one in this group of screens.
SMILES,RGS4 pot,MrgX1 agonist,MrgX1 antag,MrgX1 PAM,RGS4 block
O=C1/C(=C\c2c(NCCOCCO)nc3ccccn3c2=O)SC(=S)N1Cc1ccco1,i,i,-15*,i,i
Fc1ccc(NC(=S)Nc2cccnc2)cc1,i,i,i,i,i
Cc1cc(C)c(C)c(S(=O)(=O)N2CCC(C(=O)OCC(=O)N3c4ccccc4NC(=O)C3(C)C)CC2)c1C,-7*,i,i,i,i
N#Cc1ccsc1NC(=O)c1ccc(Cl)c([N+](=O)[O-])c1,i,i,-4.9*,i,i
COc1cccc(CCN2C(=O)C(=O)N([C@@H](CNCc3ccccc3)Cc3ccccc3F)C[C@@H]2C(C)(C)C)c1,.,i,i,i,.
CCN1C(=O)/C(=C/C=C2\N(CC)c3cc(S(=O)(=O)N(C)C)ccc3N2c2ccccc2)SC1=S,i,36*,i,i,i
CCCc1nc2ccccc2c(=O)n1NC(=O)c1c(O)c2cccc3c2n(c1=O)CCC3,i,i,-5.7*,i,i
O=C(CSc1nnc(NC2CCCCC2)s1)Nc1ccc2c(c1)C(=O)c1ccccc1C2=O,i,i,i,i,i
CCN(CC)N=Nc1ccc(C(=O)O)cc1,i,i,-5.5*,i,i
N=c1c2c(-c3ccccc3)c(-c3ccccc3)n(Cc3ccco3)c2ncn1CCCn1ccnc1,i,i,i,i,i
CC(C)c1ccc(N2C(=O)CSC23C(=O)N2CCCc4cccc3c42)cc1 (configuration not stated),-7.6*,i,i,i,i
Cc1ccc(S(=O)(=O)N2CCOCC2)cc1NC(=O)COC(=O)COc1cccc2c1OC(C)(C)C2,i,i,i,i,i
O=C(NCCCN1CCOCC1)c1ccccc1N1C(=O)[C@@H]2Cc3c([nH]c4ccccc34)C(c3ccc(F)cc3)N2C1=O (some centres not stated),i,i,i,i,i
COc1ccccc1CNN,i,i,i,8*,i
O=C1CSC(=Nc2ccccc2[N+](=O)[O-])N1,i,i,-4.6*,i,i
CCCCC1S/C(=N/N=C/c2ccc(OC)cc2)N(Cc2ccc(OC)cc2)C1=O (configuration not stated),i,i,-5.3*,i,i
COc1ccc(S(=O)(=O)NCC(=O)NCCc2ccc(OC)c(OC)c2)cc1,i,i,i,i,i
C#CC(C)(C)NC(=O)c1ccc(-c2ccccc2F)cc1,i,i,i,i,i
CCOC(=O)c1c(-c2cccc([N+](=O)[O-])c2)csc1NC(=O)C1CCCCC1,-9.2*,i,i,i,i
Cc1cc(C)c2nc(N3CCC(C(=O)NCCCN4CCCC4=O)CC3)sc2c1,i,i,i,i,i
CC1CC(C)CN(CCCNC(=O)c2ccc3c(c2)N(Cc2ccccc2)C(=O)c2ccccc2S3=O)C1 (configuration not stated),-7.2*,i,i,i,i
CC(Sc1ccc(Cl)cc1)C(=O)NNC(=O)c1ccccc1O (configuration not stated),i,i,i,i,i
CCOC(=O)c1nc(S(C)(=O)=O)ncc1Cl,i,43*,i,i,i
COc1ccc2nc(NC(=O)C3COc4ccccc4O3)sc2c1 (configuration not stated),i,i,i,i,i
c1ccc(COc2ccc(CNCc3cccs3)cc2)cc1,-8.3*,i,i,i,i
Cc1csc(CN(C)C(=O)CC2C(=O)NCCN2Cc2ccc(Cl)c(F)c2)n1 (configuration not stated),i,i,i,i,i
Cc1sc2ncnc(NCC(O)c3ccc([N+](=O)[O-])cc3)c2c1C (configuration not stated),i,i,-5*,i,i
CS(=O)(=O)N(CC(=O)Nc1ccc(S(=O)(=O)N2CCOCC2)cc1)c1ccccc1Br,i,i,i,i,i
